Experimental data from ChEMBL document CHEMBL3784950, “Higginsianins A and B, Two Diterpenoid α-Pyrones Produced by Colletotrichum higginsianum, with in Vitro Cytostatic Activity” (J Nat Prod, 2016).
Calls of active or inactive are those of the source. The calls are words filed in the database; no cut-off is given here.

How the values were obtained:
[1] = (§1) Antiproliferative activity against human Hs683 cells assessed as cell viability after 72 hrs by MTT assay; type: functional, cell-based; conditions: Hs 683, 72 h
How it was run: (§2)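 Cells cultured 72 h with compound; MTT conversion to formazan read by spectrophotometry as a measure of metabolically active cells. IC50 is the concentration that reduces growth by 50% relative to control optical density. Six replicates per condition; one or two independent sextuplicate experiments.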

A549 = assay: Antiproliferative activity against human A549 cells assessed as cell viability after 72 hrs by MTT assay; type: functional, cell-based; conditions: for IC50: A549, 72 h; how it was run: as §2
MCF7 = assay: Antiproliferative activity against human MCF7 cells assessed as cell viability after 72 hrs by MTT assay; type: functional, cell-based; conditions: for IC50: MCF7, 72 h; how it was run: as §2
SK-MEL-28 = assay: Antiproliferative activity against human SK-MEL-28 cells assessed as cell viability after 72 hrs by MTT assay; type: functional, cell-based; conditions: for IC50: SK-MEL-28, 72 h; how it was run: as §2
[2] = (§3) Antiproliferative activity against mouse B16F10 cells assessed as cell viability after 72 hrs by MTT assay; type: functional, cell-based; conditions: B16-F10, 72 h; how it was run: as §2
[3] = (§4) Antiproliferative activity against human U373 cells assessed as cell viability after 72 hrs by MTT assay; type: functional, cell-based, U-373MG ATCC; conditions: U373 MG; how it was run: as §2
Hs 683 [4] = assay: as §1; type: functional, cell-based; how it was run: as §2
U-373MG ATCC = assay: as §4; type: functional, cell-based; how it was run: as §2
B16-F10 = assay: as §3; type: functional, cell-based; how it was run: as §2
Hs 683 [5] = assay: Cytostatic activity against human Hs683 cells assessed as morphological changes at 1 uM after 48 hrs by phase contrast microscopic analysis; type: functional, cell-based
How it was run: (§5)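 Phase-contrast microscopy of Hs683 glioma cells treated at 1 versus 50 μM, judging cytostatic versus cytotoxic morphology.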

Hs 683 [6] = assay: Cytotoxicity against human Hs683 cells assessed as morphological changes at 50 uM after 48 hrs by phase contrast microscopic analysis; type: functional, cell-based; how it was run: as §5
[7] = Antiproliferative activity against human Hs683 cells assessed as growth inhibition at 1 uM after 72 hrs by quantitative video microscopic analysis relative to control; type: functional; conditions: Hs 683, 72 h, read-out: GI
How it was run: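 Hs683 cells filmed by computer-assisted phase-contrast microscopy at 1 μM and 40 μM versus control. Global growth is the cell count on the last image divided by that on the first, taken at 24, 48 and 72 h. The GGR index is treated global growth divided by control global growth. Run once in duplicate; mean ± SEM.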

[8] = Stability in human Hs683 cells assessed as photosensitivity at 1 to 40 uM by quantitative video microscopic analysis; type: ADME, cell-based; conditions: hs 683, 40 µM
[9] = Stability in human Hs683 cells assessed as photoactivity at 1 to 40 uM by quantitative video microscopic analysis; type: ADME, cell-based; conditions: hs 683, 40 µM

IC50 (A549)	IC50 (MCF7)	IC50 (SK-MEL-28)	Stability [8]	Stability [9]	SMILES	IC50 [1]	IC50 [2]	IC50 [3]	Activity (Hs 683 [4])	Activity (U-373MG ATCC)	Activity (A549)	Activity (MCF7)	Activity (SK-MEL-28)	Activity (B16-F10)	Activity (Hs 683 [5])	Activity (Hs 683 [6])	inhibition of growth at 1 µM [7]
47 µM	41 µM	84 µM	–	–	C=C1CC[C@@H]2[C@](C)(CC[C@H]3O[C@H](C=C(C)C)C[C@@]23C)[C@@H]1Cc1c(OC(C)=O)c(C)c(C)oc1=O	1000 nM	2000 nM	–	–	–	–	–	–	–	–	–	–
29 µM	2 µM	88 µM	–	–	C=C1CC[C@H]2[C@](C)(CCC=C(C)C)[C@H](O)CC[C@]2(C)[C@@H]1Cc1c(O)c(C)c(C)oc1=O	2000 nM	3000 nM	84 µM	–	–	–	–	–	–	–	–	–
–	–	–	–	–	C=C1CC[C@H]2[C@]3(C)C[C@@H](C=C(C)C)O[C@H]3CC[C@]2(C)[C@@H]1Cc1c(O)c(C)c(C)oc1=O	–	–	–	inactive	inactive	inactive	inactive	inactive	inactive	–	–	–
16 µM	38 µM	48 µM	–	–	C=C1CC[C@@H]2[C@](C)(CC[C@H]3O[C@H](C=C(C)C)C[C@@]23C)[C@@H]1Cc1c(OC)c(C)c(C)oc1=O	400 nM	1000 nM	–	–	–	–	–	–	–	–	–	–
–	–	–	–	–	C=C1CC[C@@H]2[C@](C)(CC[C@H](O)[C@@]2(C)CCC=C(C)C)[C@@H]1Cc1c(O)c(C)c(C)oc1=O	–	–	–	inactive	inactive	inactive	inactive	inactive	inactive	–	–	–
35 µM	24 µM	51 µM	–	–	C=C1CC[C@@H]2[C@](C)(CC[C@H]3CO[C@H](C=C(C)C)C[C@]32C)[C@@H]1Cc1c(O)c(C)c(C)oc1=O	49000 nM	25000 nM	–	–	–	–	–	–	–	–	–	–
33 µM	19 µM	73 µM	Stable	Stable	C=C1CC[C@@H]2[C@](C)(CC[C@H]3O[C@H](C=C(C)C)C[C@@]23C)[C@@H]1Cc1c(O)c(C)c(C)oc1=O	1000 nM	1000 nM	63 µM	–	–	–	–	–	–	Active	Active	50%
